Source: PubChem
A selection: hits, their analogues and other compounds. The true share with any hit is near 2%.
TCR CD3 inh: blocks the human TCR-CD3 interaction; 360,000 tested, 0.37% active; TAMRA-labeled TCR probe fluorescence, biochemical; inhibition, % at 9.4 µM; in the data active means inhibition above about 19%;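 further: recombinant mutant TCR 2C K166C tagged with TAMRA read by polarization; 0% = receptor in buffer alone and 100% = receptor with positive control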
UHRF1 binding: UHRF1 methyl-DNA binding inhibition; inhibition, % at 4.4 µM; UHRF1 binding to methylated oligo, TR-FRET; AID 687016; Q96T88; 370,000 tested, 0.75% active; in the data active means inhibition above about 21%;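 further: UHRF1 SRA domain binding a hemimethylated CpG hairpin DNA probe; 0% = median of test compound wells and 100% = reference inhibitor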
MBD2 DNA inh: MBD2-methylated oligo binding inhibition. Q9UBB5. TR-FRET, MBD2 binding to methylated oligonucleotide. inhibition, % at 4.4 µM. 370,000 tested, 0.31% active. AID 686964; in the data active means inhibition above about 13%
Target sequence (Q9UBB5 whole entry, looked up): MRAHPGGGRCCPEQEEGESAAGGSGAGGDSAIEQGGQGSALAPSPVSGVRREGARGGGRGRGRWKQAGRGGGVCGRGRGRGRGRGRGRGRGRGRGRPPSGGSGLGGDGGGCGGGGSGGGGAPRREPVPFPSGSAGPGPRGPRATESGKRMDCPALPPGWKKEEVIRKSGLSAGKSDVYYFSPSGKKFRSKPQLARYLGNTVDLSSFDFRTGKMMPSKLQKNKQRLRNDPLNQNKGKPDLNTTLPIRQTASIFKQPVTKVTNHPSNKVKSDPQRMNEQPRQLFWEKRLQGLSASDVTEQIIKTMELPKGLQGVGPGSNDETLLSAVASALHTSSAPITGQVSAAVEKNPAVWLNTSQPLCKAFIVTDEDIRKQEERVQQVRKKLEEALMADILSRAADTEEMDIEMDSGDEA
ASAP1 inh: inhibitors of human ASAP1 ArfGAP activity; ASAP1-stimulated ARF1 GTP hydrolysis, GDP FP detection; inhibition, % at 16.5 µM; 360,000 tested, 0.19% active; in the data active means inhibition above about 25%;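 further: 0% = vehicle with enzyme and substrate and 100% = no enzyme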
LEDGF integ inh: blocks HIV-1 LEDGF/p75-dependent DNA integration; TR-FRET IN-LEDGF/p75 DNA integration, Eu/Cy5; 370,000 tested, 0.64% active; inhibition, % at 3.7 µM; AID 743269;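 active means inhibition above the screen-wide mean plus 3 SD, cut at about 13% in these data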;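 further: signal is the Cy5 over europium emission ratio at 671 and 618 nm; 0% = plate median of compound wells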
ARFGAP1 inh: inhibitors of rat ARFGAP1. Q62848. Arfgap1-stimulated ARF1 GTP hydrolysis, GDP FP detection. inhibition, % at 16.5 µM. 360,000 tested, 0.26% active. AID 651572;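 active means inhibition above a per-plate limit, mean inhibition of low control wells plus 3 SD, cut at about 25% in these data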;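 further: 0% = DMSO wells with enzyme and 100% = wells lacking Arfgap1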
Target sequence (Q62848 1-136 limits assumed): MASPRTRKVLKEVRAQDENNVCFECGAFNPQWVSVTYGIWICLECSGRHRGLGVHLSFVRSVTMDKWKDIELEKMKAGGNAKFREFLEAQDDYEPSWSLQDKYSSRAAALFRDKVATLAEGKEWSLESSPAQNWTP
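system = rat Arfgap1 catalytic domain, aa 1-136 | technique = FP, GDP Alexa 633 tracer displaced from anti-GDP antibody, 620/688 nm | compound = one concentration, 16.5 µM, DMSO 1.26% | medium = HEPES-based buffer, pH 7.5 | timing = compound-enzyme preincubation 20 min, reaction 120 min, detection 60 min, 25 °C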
ASAP1 inh confirm: confirmation of human ASAP1 inhibitors; ASAP1-stimulated Arf1 GTPase, GDP fluorescence polarization; inhibition, % at 16.5 µM; 620 tested, 37% active; shares compounds with ASAP1 inh;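 active means mean inhibition over triplicates exceeds the hit threshold derived for the earlier primary screening run, cut at about 25% in these data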
The depositor's hits bear a star; · = no result given.

SMILES	TCR CD3 inh	UHRF1 binding	MBD2 DNA inh	ASAP1 inh	LEDGF integ inh	ARFGAP1 inh	ASAP1 inh confirm
COc1ccc(C(CNc2nc(-c3cccnc3)nc3ccccc23)N(C)C)cc1 (configuration not stated)	3	2	3	10	-3	2	·
CC(Sc1nnc(C(C)Oc2ccc(F)cc2)o1)C(=O)NCc1ccc2c(c1)OCO2 (configuration not stated)	3	2	3	-8	4	2	·
CS(=O)(=O)N1CCC2(CC1)OCCN2S(=O)(=O)c1ccccc1	1	0	-4	-8	3	0	·
CN(CC(=O)Nc1cccc(F)c1)C(=O)CCc1nc2ccccc2c(=O)[nH]1	-1	0	4	-1	-2	-4	·
O=C1C=CC(=O)N1c1cccc2cccnc12	6	2	-4	25*	3	3	3
COC(=O)[C@]12C[C@H](CC(=O)N3CCOCC3)C(=O)N(Cc3ccco3)C1=C[C@H](COCc1ccccc1)O[C@@H]2C	·	0	0	·	2	·	·
Cc1ccc(-c2cc(C(=O)N3CCOCC3)c3ccccc3n2)cc1	-1	27*	-4	1	-2	-4	·
Cc1ncc(CO)c(/C=N/NC(=O)c2cc(Br)ccc2O)c1O	19	24*	0	-6	-8	0	·
CCC(=O)c1ccc(OC(=O)C2CCN(C3=NS(=O)(=O)c4ccccc43)CC2)cc1	0	1	5	27*	-2	-3	9
NC(=N\N=Cc1ccccc1)/C(N)=N/N=Cc1ccccc1	-6	0	3	5	-7	5	·
O=C(NNC(=O)C1CCN(Cc2ccc(F)cc2Cl)CC1)Nc1ccc([N+](=O)[O-])cc1	-1	29*	-2	-3	6	10	·
COc1cc(/C=C/C(=O)Nc2cc(C(F)(F)F)ccc2Cl)cc(OC)c1OC	-1	0	0	25*	0	2	14
O=C(NNC(=O)C(c1ccccc1)c1ccccc1)c1ccccc1O	13	-1	4	-24	-12	-8	·
COc1cc(NC(=O)Cc2ccccc2)ccc1NC(=O)Cc1ccccc1	0	0	-2	30*	6	8	3
CCCS(=O)(=O)Nc1c(C(=O)OC)[nH]c2ccccc12	4	22*	8	-5	1	-2	·
CC1CCN(C(=O)c2[nH]cnc2C(=O)N[C@@H](C)C(=O)OCc2ccccc2)CC1	-2	-1	2	25*	-3	-10	2
O=c1c2ccccc2nc2n1CCCCC2	5	-1	5	9	-1	3	·
O=C(NC(c1ccc(F)cc1)c1ccc2ccccc2n1)C1CCN(Cc2ccc3ccccc3n2)CC1 (configuration not stated)	-3	-2	-2	9	-3	0	·
Cc1ccc(/C=C/S(=O)(=O)NCC(=O)OCC(=O)Nc2ccc(C(N)=O)cc2)cc1	-6	23*	4	-7	-1	4	·
Cc1cc(N=Cc2c(O)n(-c3ccc4c(c3)OCO4)c(=O)c3ccccc23)ccn1	4	-1	0	39*	0	-8	50*
O=C(NCc1ccco1)C12CN(Cc3ccccc3)CC1C(c1cccc([N+](=O)[O-])c1)=NO2 (configuration not stated)	-1	-2	5	25*	-1	0	8
CCOC(=O)CC[C@@]1(C(=O)OCC)C[C@@H](CC(=O)N2CCN(C(=O)c3ccco3)CC2)C(=O)N2CCCC=C21	·	-2	-4	·	6	·	·
Cc1ccc(OS(=O)(=O)c2cn(C)c(=O)n(C)c2=O)cc1C	-1	-2	1	9	0	-2	·
C[C@@H]1CN([C@H](C)CO)C(=O)CCCn2nncc2CO[C@H]1CN(C)S(=O)(=O)c1ccc(Oc2ccccc2)nc1	1	1	1	-3	-1	13	·
COCCn1c(=S)[nH]c2cc(C(=O)N3CC(C)CC(C)C3)ccc2c1=O (configuration not stated)	6	2	4	-10	2	16	·
SMILES	TCR CD3 inh	UHRF1 binding	MBD2 DNA inh	ASAP1 inh	LEDGF integ inh	ARFGAP1 inh	ASAP1 inh confirm
Cc1ccc(-c2nc3c(Cl)cc(C(F)(F)F)cn3c2Cc2ccccc2C(F)(F)F)cc1	1	5	3	2	4	-1	·
Nc1ccccc1C(=O)NN=Cc1cccc([N+](=O)[O-])c1	3	3	-2	5	3	-6	·
CCc1sc(C(=O)NCc2ccco2)cc1Br	-3	26*	2	-7	13	-3	·
Cc1cc(C)c(S(=O)(=O)c2ccccc2)c(OC(=O)c2c(F)cccc2F)n1	10	-2	-5	26*	0	21	11
Cn1cc(SCC(=O)NC2CCCCC2)c2ccccc21	1	2	-2	27*	5	16	13
Cc1cccc(N=Nc2c(N)n[nH]c2-c2ccc(Cl)cc2)c1	3	-1	-7	26*	-1	10	18
Cc1ccccc1NC(=O)c1cccc(N2C(=O)C3C4CC(C(Br)C4Br)C3C2=O)c1 (configuration not stated)	0	2	0	28*	4	8	6
Cc1c(C(=O)NCc2ccc(Cl)c(Cl)c2)sc(=O)n1Cc1cccc(F)c1	0	3	-3	25*	0	2	14
CC(C)CC(=O)NC(=S)Nc1ccc(NC(=O)c2cccs2)cc1	-1	4	1	25*	1	6	4
O=C(CSc1nnc(SCc2ccc(Cl)cc2)s1)c1ccc2c(c1)OCO2	-1	-4	-7	-6	7	-4	·
O=C(O)CC/C(=N/NC(=O)CNC(=O)c1ccc2c(c1)OCCO2)c1ccccc1	9	-4	1	13	-2	-7	·
Cc1cccnc1C1=NOC(Cc2ccccc2)C(=O)N1Cc1ccccc1F (configuration not stated)	11	0	-2	26*	3	-6	8
COC(=O)C1=C(C)N(C)C(=O)NC1c1cc2c(cc1[N+](=O)[O-])OCO2 (configuration not stated)	16	4	-4	2	5	-3	·
COCCn1c(SCc2ccc(F)cc2)nc2c1c(=O)[nH]c(=O)n2C	-3	-3	3	5	0	0	·
Cc1cc(C(=O)COC(=O)CC(NC(N)=O)c2ccc(Cl)cc2)c(C)n1C (configuration not stated)	2	0	-4	4	12	8	·
CCc1ccc(NC(=O)c2cnc3scc(C)n3c2=O)cc1	3	46*	1	7	0	-8	·
